STAT1 blocker: STAT1 signaling inhibition | NIH 3T3 STAT1-luciferase reporter, IFN-gamma, luminescence | inhibition, % at 5.5 µM | AID 920 | actives 0.35% (n = 200,000);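 active means inhibition above a set limit, the mean inhibition across all tested compounds plus 3 SD, cut at about 34% in these data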;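 further: 0% = IFN-gamma with DMSO and 100% = IFN-gamma with 300 µM nifuroxazide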
STAT3 act: activators of IL-6 induced STAT3 signaling | U3A cells, IL-6 STAT3-luciferase reporter, luminescence; 100% = signal with IL-6 EC80 alone | activation (% of control), % at 5.6 µM | actives 0.91% (n = 190,000);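 active means activation above the screen-wide mean of compound activation plus 3 SD, cut at about 130% in these data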;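 further: 0% = background luminescence of wells with medium and substrate only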
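system = STAT3-luciferase reporter U3A cells | reagent = IL-6 stimulus at 33 ng/mL final | timing = 1 h compound pre-exposure, 6 h IL-6 stimulation, 37 °C | measured by = luminescence | evaluation = % activation versus median of IL-6-stimulated wells | control set = IL-6-only wells as 100% reference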
STAT1 act: activators of IFN-gamma induced STAT1 signaling; NIH 3T3 STAT1-luciferase reporter, luminescence; 100% = IFN-gamma alone, no compound; activation (% of control), % at 5.5 µM; actives 2.6% (n = 200,000);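 active means activation above the screen-wide mean activation plus 3 SD, cut at about 130% in these data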;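 further: raw ratio to IFN-gamma control signal so 100% means no change and 0% no light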
APP 5'UTR act: activates APP 5'UTR luciferase reporter. AID 1276. actives 1% (n = 190,000). SH-SY5Y APP 5'UTR luciferase reporter, luminescence; zero percent = DMSO vehicle wells. activation, % at 2 µM;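 active means activation above a set limit, based on mean plus 3 SD of controls, cut at about 140% in these data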
NF-kB expr up: NF-kB expression increase, human neuronal cells. NF-kB reporter expression; hits give high values. actives 1.6% (n = 190,000). fold change at 12.5 µM; in the data active means fold change above about 3.3
STAT3 inh-1: STAT3 signaling inhibition; U3A cells, IL-6 STAT3-luciferase reporter, luminescence; host cell line lacks STAT1; inhibition, % at 5.5 µM; actives 0.89% (n = 190,000); AID 862;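 active means inhibition above the mean inhibition across all screened compounds plus 3 SD, cut at about 44% in these data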;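 further: 0% = DMSO only wells and 100% = 100 µM nifuroxazide control wells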
STAT3 inh-2: confirmation of STAT3 signaling inhibitors; U3A cells, IL-6 STAT3 luciferase reporter, luminescence; cell line lacks STAT1; actives 45% (n = 1,200); inhibition, % at 5.7 µM; shares compounds with STAT3 inh-1; AID 1265;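 active means inhibition above the hit cutoff computed for the primary STAT3 screen, cut at about 44% in these data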;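 further: 0% = IL-6 plus DMSO and 100% = IL-6 plus nifuroxazide control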
NFkB inh 2: NF-kappaB inhibition in STAT3 inhibitor counter-screen; shares compounds with STAT3 inh-1; HEK293T NF-kB luciferase reporter, TNF-alpha induced; inhibition, % at 5.7 µM; actives 36% (n = 1,200); AID 1308;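 active means inhibition above the mean of solvent-only control wells plus 3 SD, cutoff set per campaign, cut at about 13% in these data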;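 further: 0% = TNF-alpha with DMSO and 100% = TNF-alpha with MG high control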
STAT1 inh 2: STAT1 inhibition in STAT3 inhibitor counter-screen; shares compounds with STAT3 inh-1; NIH 3T3 STAT1-luciferase reporter, IFN-gamma induced, luminescence; inhibition, % at 5.7 µM; actives 27% (n = 1,200);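 active means inhibition above the mean plus 3 SD of solvent-only control wells, limit set per screening run, cut at about 16% in these data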;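 further: 0% = DMSO with IFN-gamma and 100% = nifuroxazide control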
Starred values were filed as active, the others as inactive; / = no result given. Rows were chosen to be rich in hits. Some 5.1% of all compounds tested hit in one or more screens of this group.

SMILES	STAT1 blocker	STAT3 act	STAT1 act	APP 5'UTR act	NF-kB expr up	STAT3 inh-1	STAT3 inh-2	NFkB inh 2	STAT1 inh 2
Cc1cc(N2CCCCC2)nc(NCc2ccccc2)n1	23	69	79	-6	0.83	46*	25	-9	21*
COc1cccc(C(=O)Cn2c(=N)n(C)c3ccccc32)c1	16	66	84	229*	4.4*	46*	-37	-34	-110
O=C(Nc1ccc(Oc2ccccc2)cc1)C1CCN(c2c3c(nc4ncnn24)CCC3)CC1	21	61	81	11	0.37	52*	47*	-4	11
COCc1c(C(=O)OC/C(O)=C(\C#N)c2nc3ccccc3[nH]2)oc2ccccc12	9	95	92	-7	1.3	8	/	/	/
Cc1nn(Cc2ccc(Cl)cc2Cl)c(C)c1NC(=O)C1C2CCC(O2)C1C(=O)O (centres undefined)	17	63	91	-6	0.95	47*	27	4	10
Cc1ccccc1Nc1nc(N)c2ccccc2n1	-8	52	108	144*	8.9*	61*	18	-27	-70
Cc1cc(C(=O)CSc2nc(N)cc(=O)[nH]2)c(C)n1CCc1ccc(F)cc1	19	63	83	0	0.81	46*	41	6	13
O=C(N/N=C/c1ccccc1OCC(=O)N1CCCC1)C(=O)Nc1ccccc1F	-14	96	113	12	1.4	5	/	/	/
O=C(Nc1ccc(Cl)cc1)Nc1nc(-c2ccccc2)cs1	-5	93	104	-4	1.3	19	/	/	/
COC(=O)COc1ccc(S(=O)(=O)NCc2ccncc2)cc1	20	49	81	-9	1	63*	54*	5	19*
CC(C)c1ccc2oc(-c3ccc(N)cc3)nc2c1	28	36	87	125	3.4*	78*	32	5	-88
Cc1ccc(-n2c(C)nnc2SCC(=O)N2CCc3ccccc3C2)cc1	-1	95	100	-5	0.84	8	/	/	/
Cc1ccc(OCC(=O)N2CCCc3ccccc32)cc1	-10	95	109	30	1.3	9	/	/	/
Cc1nn(-c2ccccn2)c(C)c1Oc1ccccc1O	5	97	96	-1	1	7	/	/	/
CCCCCc1nnc(NC(=O)Cn2cnc3ccccc3c2=O)s1	8	100	93	7	0.97	2	/	/	/
CCc1n[nH]c2c1/C(=N\O)CC(c1ccccc1)C2 (centres undefined)	-2	65	102	-2	1.1	44*	30	10	10
COCCNC(=O)c1ccc(NC(=O)C2(c3ccccc3)CCCC2)cc1	-3	103	100	3	1.3	2	/	/	/
O=C(COC(=O)c1cccc(S(=O)(=O)N2CCCC2)c1)NCc1ccccc1	-3	109	102	1	1.1	3	/	/	/
Clc1ccc(-c2nc(-c3ccccn3)no2)cc1Cl	-7	45	106	117	3	71*	33	14*	-31
c1ccc(-c2noc(-c3ccc4c(c3)OCO4)n2)cc1	-1	46	99	167*	3.9*	66*	27	6	-63
Cc1ccc(C(=O)CSc2nnnn2C(C)C)c(C)c1	30	35	72	155*	3	78*	49*	22*	-24
CN(c1ccccc1C(=O)Nc1cccc([N+](=O)[O-])c1)S(C)(=O)=O	-7	103	106	-10	1.1	-1	/	/	/
CC(C)COc1ccc(-c2nnc(-c3ccco3)o2)cc1	-19	50	116	187*	4.3*	63*	42	-3	-52
CCn1ccnc1CN1CCN(CCC(C)C)C(CCO)C1 (centres undefined)	-2	110	101	-21	1.1	-6	/	/	/
COc1cc2c(cc1OC)C(c1ccc(-c3ccc(Cl)cc3Cl)o1)=NCC2	5	52	95	1	0.88	63*	53*	16*	-3
SMILES	STAT1 blocker	STAT3 act	STAT1 act	APP 5'UTR act	NF-kB expr up	STAT3 inh-1	STAT3 inh-2	NFkB inh 2	STAT1 inh 2
Cn1c(=O)c2[nH]c(N3CCN(c4ccccc4)CC3)nc2n(C)c1=O	2	79	99	-7	/	29	/	/	/
CC(C)(C)c1ccc(C(=O)N2CCCCCC2=O)cc1	19	64	82	-57	0.46	45*	64*	35*	30*
CCc1cc2c(=O)n(CC(=O)NCCc3ccc(OC)c(OC)c3)cnc2s1	-10	108	108	-2	1	-7	/	/	/
Oc1ccccc1N=Cc1ccc[nH]1	13	97	88	-15	0.53	11	/	/	/
CC(C)OCCCNc1ncnc2c1[nH]c1ccccc12	29	45	73	-1	0.54	66*	62*	18*	32*
CC(C)Cn1c(N)c(C(=O)COC(=O)CC23CC4CC(CC(C4)C2)C3)c(=O)n(C)c1=O	23	41	79	-10	0.64	70*	73*	24*	24*
C[n+]1ccc(/C=N/Nc2nc(Cl)c(C#N)c(Cl)c2Cl)cc1	15	98	87	-6	2.3	5	/	/	/
C=CCN=C(C)C1=C(O)C(C)OC1=O (centres undefined)	2	98	98	-5	1.1	5	/	/	/
COC(=O)c1c(NC(=O)CN2CCN(C(=O)c3ccco3)CC2)c2c(C)cccc2n1C	6	91	94	11	0.75	13	/	/	/
COc1ccc(NS(=O)(=O)c2ccc(NC(=O)c3ccc(CN4CCOCC4)cc3)cc2)cc1	20	39	81	-7	0.84	73*	66*	16*	14
CC(=O)Nc1ccc(SCC(=O)c2cc(C)n(-c3ccccc3F)c2C)cc1	-51	55	145*	78	0.51	54*	22	-40	-115
O=C(Nc1ccc(S(=O)(=O)Nc2ccc(F)cc2)cc1)c1ccc(CN2CCOCC2)cc1	6	35	92	-15	0.61	80*	84*	30*	14
O=c1c2nnn(-c3ccc(Br)cc3)c2ncn1Cc1ccccn1	2	94	98	-5	1.2	10	/	/	/
CC(=O)c1cccc(NC(=O)C2C3C=CC(C3)C2C(=O)O)c1 (centres undefined)	0	100	98	-1	1.1	2	/	/	/
CCCc1ccc(-c2cc(C(=O)N/N=C/c3ccc([N+](=O)[O-])o3)c3ccccc3n2)cc1	24	60	78	62	2.8	48*	9	5	-17
COc1ccc(O)c(C(=O)CC(=O)c2ccc(F)cc2)c1	-11	35	110	149*	2.3	77*	27	-10	-112
CC(=O)Nc1ccc(NC(=O)CSc2nc3ccccc3o2)cc1	-7	100	106	9	1.5	2	/	/	/

Screening results (PubChem BioAssay)
